Published values from different studies.
Compare with care: the assays were run in different laboratories.
Target: Death-associated protein kinase 3 (DAPK3, Homo sapiens, UniProt O43293)

SMILES | read-out | technique | concentration | remaining binding
Cn1cc(Cl)c2c(Oc3c(F)cc(Nc4cc(Cl)nc(N)n4)cc3F)ccnc21 | cell-free assay | competition with immobilised ligand | 0.1 µM | 100%
O=C(c1ccc(Nc2ncc(Cl)c(-c3cc4ccccc4s3)n2)cc1)N1CCC(N2CCCC2)CC1 | binding | competition with immobilised ligand | 1 µM | 11%
C[C@@H]1CCN(c2nccc(-c3cnn4ncccc34)n2)C1 | binding |  | 1 µM | 69%
Nc1ncc2c(n1)-c1c([nH]c3ccc(C#CC4CC4)cc13)CCCC2 | binding | competition with immobilised ligand | 1 µM | 100%
O=C(NCCCN1CCOCC1)c1ccc(Nc2ncc(Cl)c(-c3ccc(Cl)s3)n2)cc1 | binding | competition with immobilised ligand | 1 µM | 17%
CS(=O)(=O)c1cc(C2(NC(=O)c3cncc4c3cnn4-c3ccc(F)cc3)CC2)ccn1 | cell-free assay | competition with immobilised ligand | 1 µM | 98%
CN(CCCC(F)(F)F)c1nccc(-c2cnn3ncccc23)n1 | binding |  | 1 µM | 90%
C=CC(=O)N1CCC(C(=O)NCC(=O)N2CCN(c3nc(-c4cnc(N)nc4C(F)F)nc(N4CCOCC4)n3)CC2)CC1 | binding | competition with immobilised ligand | 1 µM | 89%
O=C1NC(c2ccccn2)Sc2ccccc21 (stereo not shown) | cell-free assay | competition with immobilised ligand | 1 µM | 0%
O=C(c1ccc(Nc2ncc(Cl)c(-c3ccc(Cl)s3)n2)cc1)N1CCC(N2CCCC2)CC1 | binding | competition with immobilised ligand | 1 µM | 14%
CN(C)c1nccc(-c2cnn3ncccc23)n1 | binding |  | 1 µM | 91%
CC(C)(O)c1cncc(-c2nc3ccc(F)cc3n2C2CC2)c1 | cell-free assay | competition with immobilised ligand | 1 µM | 100%
N[C@H]1CCN(c2nccc(-c3cnn4ncccc34)n2)C1 | binding |  | 1 µM | 100%
Nc1c(C(=O)NCc2ccc(C(=O)NCCCC3CCCCC3)cc2)cnn1-c1ccccc1 | cell-free assay | competition with immobilised ligand | 0.1 µM | 100%
C[C@@H](c1ccc(-n2cnc3c(N)ncnc32)cc1)N1CCc2nn(C)c(Cc3ccccc3)c2C1=O | binding | competition with immobilised ligand | 0.1 µM | 87%
COc1cnc(Nc2cccc(S(N)(=O)=O)c2)nc1N1CCN(c2ccccc2)C(=O)C1 | binding | competition with immobilised ligand | 1 µM | 92%
CN(C)c1ncc(F)c(-c2cnn3ncccc23)n1 | binding |  | 1 µM | 63%
CN(C)c1ncnc(-c2ccc3nc(Nc4cc(CN5CCN(C(=O)CC(F)(F)F)CC5)ccn4)[nH]c3c2)c1Cl | cell-free assay | competition with immobilised ligand | 1 µM | 99%
CC1CCCN1c1nccc(-c2cnn3ncccc23)n1 (stereo not shown) | binding |  | 1 µM | 89%
COc1cnc(Nc2cccc(S(N)(=O)=O)c2)nc1N1CCN(c2ccccc2)CC1 | binding | competition with immobilised ligand | 1 µM | 76%
CNC(=O)Nc1ccc2c(c1)[C@@]1(CC2)OC(=O)N(CC(=O)N(Cc2ccc(F)cc2)[C@@H](C)C(F)(F)F)C1=O | cell-free assay | competition with immobilised ligand | 1 µM | 100%
O=C(Nc1c[nH]nc1C(=O)NC1CCNCC1)c1cc(F)cc(F)c1 | binding | competition with immobilised ligand | 1 µM | 100%
